Experimental data pooled from the literature.
Lines come from different studies, so protocols differ.
Target: Interleukin-1 receptor-associated kinase 1 (IRAK1, Homo sapiens, UniProt P51617)

| SMILES | effect on | action | method | concentration | quantity | result |
| --- | --- | --- | --- | --- | --- | --- |
| Nc1ncc(-c2nc(N3CCOCC3)nc(N3CCOCC3)n2)c(C(F)F)n1 | binding | – | competition with immobilised ligand | 10 µM | remaining binding | 50% |
| COc1cc(Nc2ncc(F)c(Nc3ccc4c(n3)NC(=O)C(C)(C)O4)n2)cc(OC)c1OC | binding | – | – | 10 µM | inhibition | 100% |
| N#CC1(c2ccccn2)CCN(Cc2cc(C(=O)O)c(=O)n3ccccc23)CC1 | cell-free assay | – | competition with immobilised ligand | 1 µM | remaining binding | 77% |
| CC(C)(C)c1cc(C=C(C#N)C#N)cc(Br)c1O | enzyme activity | inhibitor | – | 0.5 µM | remaining activity | 105% |
| Cn1cc(-c2cccc(N3CCc4c(sc5c4CC(C)(C)C5)C3=O)c2CO)cc(Nc2ccncn2)c1=O | enzyme activity | inhibitor | – | 1 µM | inhibition | -4% |
| C#Cc1n[nH]c2c(-c3cn(C(C)c4ccccn4)c(=O)[nH]c3=O)cc(F)cc12 (stereo not drawn) | enzyme activity | inhibitor | – | 1 µM | inhibition | 11.6% |
| O=c1[nH]c2ccccc2n1C1CCN(Cc2ccc(-c3[nH]c4cc5ncnc5cc4nc3-c3ccccc3)cc2)CC1 | cell-free assay | – | – | 0.5 µM | remaining signal | 109% |
| Cn1cncc1[C@](O)(COc1ccc(C#N)cc1-c1ccc(OC(F)(F)F)cc1)c1ccc(C#N)cc1 | cell-free assay | – | competition with immobilised ligand | 1 µM | remaining binding | 83% |
| COc1ncccc1-c1cnn2ccc(N3CCN(C(=O)OC(C)C)CC3)nc12 | binding | – | competition with immobilised ligand | 1 µM | remaining binding | 80% |
| Cc1nn(C)cc1-c1nc2c(N3CCN(Cc4ccc(Cl)cc4)CC3)c(Cl)cnc2[nH]1 | binding | – | competition with immobilised ligand | 1 µM | remaining binding | 56% |
| C#Cc1n[nH]c2c(-c3cn([C@@H](C)c4ccccc4)c(=O)[nH]c3=O)cc(F)cc12 | enzyme activity | inhibitor | – | 0.1 µM | inhibition | -7% |
| Cn1cc(-c2cc(F)cc(N3CCn4c(cc5c4CCCC5)C3=O)c2CO)cc(Nc2ccc(N3CCN(C4COC4)CC3)cn2)c1=O | enzyme activity | inhibitor | – | 0.1 µM | inhibition | 2% |
